Data as given in ChEMBL document CHEMBL1944546, “Structure-activity relationships of novel alkylides: 3-O-arylalkyl clarithromycin derivatives with improved antibacterial activities” (2012).
In brackets after ≈: the same amount, converted by molar mass.

Tests used:
Streptococcus pneumoniae [1] = assay: Antibacterial activity against erythromycin-susceptible Streptococcus pneumoniae ATCC 49619 by broth microdilution method; type: functional
Procedure, shortened: (§1)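 MIC read by broth microdilution following CLSI (2010) guidance. The clinical isolates were identified by 16S rDNA sequencing and labelled by genotype and phenotype. S. aureus ATCC 29213 and S. pneumoniae ATCC 49619 were the control strains. Azithromycin, clarithromycin and 3-OH-clarithromycin were run as reference compounds.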

Streptococcus pneumoniae [2] = assay: Antibacterial activity against penicillin-, constitutive MLS-resistant Streptococcus pneumoniae PU 11 by broth microdilution method; type: functional
Procedure, shortened: (§2)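 MIC by broth microdilution following CLSI (2010) recommendations, using clinical isolates identified by 16S rDNA sequencing and labelled by genotype and phenotype. S. aureus ATCC 29213 and S. pneumoniae ATCC 49619 were run as control strains, and azithromycin, clarithromycin and 3-OH-clarithromycin were tested as reference agents.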

Streptococcus pneumoniae [3] = assay: Antibacterial activity against efflux,penicillin-susceptible Streptococcus pneumoniae PU 09 by broth microdilution method; type: functional; procedure, shortened: as §1
Streptococcus pneumoniae [4] = assay: Antibacterial activity against penicillin-susceptible, constitutive MLS-resistant Streptococcus pneumoniae PU 27 by broth microdilution method; type: functional; procedure, shortened: as §2
[5] = tested on: Streptococcus dysgalactiae; assay: Antibacterial activity against efflux, erythromycin-resistant Streptococcus dysgalactiae A 1 by broth microdilution method; type: functional; procedure, shortened: as §2
Streptococcus pyogenes [6] = assay: Antibacterial activity against constitutive MLS-resistant Streptococcus pyogenes A 2 by broth microdilution method; type: functional; procedure, shortened: as §2
Streptococcus pyogenes [7] = assay: Antibacterial activity against erythromycin-susceptible Streptococcus pyogenes A 3 by broth microdilution method; type: functional; procedure, shortened: as §1
Staphylococcus aureus [8] = assay: Antibacterial activity against erythromycin-susceptible Staphylococcus aureus ATCC 29213 by broth microdilution method; type: functional; procedure, shortened: as §1
Staphylococcus aureus [9] = assay: Antibacterial activity against methicillin-, constitutive MLS-resistant […] by broth microdilution method; type: functional; procedure, shortened: as §2
Staphylococcus aureus [10] = assay: Antibacterial activity against methicillin-susceptible, inducible MLS-resistant Staphylococcus aureus PU 64 by broth microdilution method; type: functional; procedure, shortened: as §2
[11] = tested on: Staphylococcus haemolyticus; assay: Antibacterial activity against methicillin-resistant, coagulase-negative, constitutive MLS-resistant Staphylococcus haemolyticus PU 19 by broth microdilution method; type: functional; procedure, shortened: as §2
[12] = tested on: Staphylococcus epidermidis; assay: Antibacterial activity against methicillin-susceptible, inducible MLS-resistant Staphylococcus epidermidis E1 by broth microdilution method; type: functional; procedure, shortened: as §2
[13] = tested on: Staphylococcus epidermidis; assay: Antibacterial activity against methicillin-resistant, constitutive MLS-resistant Staphylococcus epidermidis E2 by broth microdilution method; type: functional; procedure, shortened: as §2
Staphylococcus hominis [14] = assay: Antibacterial activity against methicillin-resistant, coagulase-negative, inducible MLS-resistant Staphylococcus hominis E3 by broth microdilution method; type: functional; procedure, shortened: as §2
[15] = tested on: Staphylococcus epidermidis; assay: Ratio of MIC for clarithromycin to compound for methicillin-susceptible, inducible MLS-resistant Staphylococcus epidermidis E1 by broth microdilution method; type: functional
[16] = tested on: Staphylococcus epidermidis; assay: Ratio of MIC for azithromycin to compound for methicillin-susceptible, inducible MLS-resistant Staphylococcus epidermidis E1 by broth microdilution method; type: functional
Staphylococcus aureus [17] = assay: Antibacterial activity against methicillin-, inducible MLS-resistant Staphylococcus aureus PU 32 by broth microdilution method
Staphylococcus aureus [18] = assay: Antibacterial activity against methicillin-, inducible MLS-resistant […] by broth microdilution method; type: functional; procedure, shortened: as §2
Streptococcus pneumoniae [19] = assay: Ratio of MIC for clarithromycin to compound for efflux,penicillin-susceptible Streptococcus pneumoniae PU 09 by broth microdilution method; type: functional
Procedure, shortened: (§3)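 MICs of the test compounds and of the reference macrolides (azithromycin, clarithromycin) were determined side by side by broth microdilution following CLSI (2010). The clinical isolates were identified by 16S rDNA sequencing and labelled by genotype and phenotype. S. aureus ATCC 29213 and S. pneumoniae ATCC 49619 served as control strains.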

Streptococcus pneumoniae [20] = assay: Ratio of MIC for azithromycin to compound for efflux,penicillin-susceptible Streptococcus pneumoniae PU 09 by broth microdilution method; type: functional; procedure, shortened: as §3
[21] = tested on: Streptococcus dysgalactiae; assay: Ratio of MIC for clarithromycin to compound for efflux, erythromycin-resistant Streptococcus dysgalactiae A 1 by broth microdilution method; type: functional; procedure, shortened: as §3
[22] = tested on: Streptococcus dysgalactiae; assay: Ratio of MIC for azithromycin to compound for efflux, erythromycin-resistant Streptococcus dysgalactiae A 1 by broth microdilution method; type: functional; procedure, shortened: as §3
Staphylococcus hominis [23] = assay: Ratio of MIC for clarithromycin to compound for methicillin-resistant, coagulase-negative, inducible MLS-resistant Staphylococcus hominis E3 by broth microdilution method; type: functional; procedure, shortened: as §3
Staphylococcus hominis [24] = assay: Ratio of MIC for azithromycin to compound for methicillin-resistant, coagulase-negative, inducible MLS-resistant Staphylococcus hominis E3 by broth microdilution method; type: functional; procedure, shortened: as §3

| Compound | MIC (Streptococcus pneumoniae [1]) [µg/mL] | MIC (Streptococcus pneumoniae [2]) [µg/mL] | MIC (Streptococcus pneumoniae [3]) [µg/mL] | MIC (Streptococcus pneumoniae [4]) [µg/mL] | MIC [5] [µg/mL] | MIC (Streptococcus pyogenes [6]) [µg/mL] | MIC (Streptococcus pyogenes [7]) [µg/mL] | MIC (Staphylococcus aureus [8]) [µg/mL] | MIC (Staphylococcus aureus [9]) [µg/mL] | MIC (Staphylococcus aureus [10]) [µg/mL] | MIC [11] [µg/mL] | MIC [12] [µg/mL] | MIC [13] [µg/mL] | MIC (Staphylococcus hominis [14]) [µg/mL] | Ratio [15] | Ratio [16] | MIC (Staphylococcus aureus [17]) [µg/mL] | further results |
| --- | --- | --- | --- | --- | --- | --- | --- | --- | --- | --- | --- | --- | --- | --- | --- | --- | --- | --- |
| CC[C@H]1OC(=O)[C@H](C)[C@@H](OCCCc2cncnc2)[C@H](C)[C@@H](O[C@@H]2O[C@H](C)C[C@H](N(C)C)[C@H]2O)[C@](C)(OC)C[C@@H](C)/C(=N\O)[C@H](C)[C@@H](O)[C@]1(C)O | 1 (≈ 1.38 µM) | > 256 | 2 (≈ 2.76 µM) | 64 (≈ 88.3 µM) | 2 (≈ 2.76 µM) | > 256 | 0.5 (≈ 0.69 µM) | 8 (≈ 11 µM) | > 256 | 8 (≈ 11 µM) | > 256 | 16 (≈ 22.1 µM) | > 256 | > 256 | >16 | >16 | 8 (≈ 11 µM) | – |
| CC[C@H]1OC(=O)[C@H](C)[C@@H](O/C=C\Cc2cncnc2)[C@H](C)[C@@H](O[C@@H]2O[C@H](C)C[C@H](N(C)C)[C@H]2O)[C@](C)(OC)C[C@@H](C)/C(=N\O)[C@H](C)[C@H]2OC(=O)O[C@@]21C | 0.032 (≈ 0.0427 µM) | > 256 | 0.125 (≈ 0.167 µM) | 1 (≈ 1.34 µM) | 0.125 (≈ 0.167 µM) | > 256 | 0.016 (≈ 0.0214 µM) | 0.5 (≈ 0.668 µM) | > 256 | 0.25 (≈ 0.334 µM) | > 256 | 0.25 (≈ 0.334 µM) | > 256 | 0.25 (≈ 0.334 µM) | 1024 | 1024 | – | MIC (Staphylococcus aureus [18]): 0.25 µg/mL (≈ 0.334 µM); Ratio (Streptococcus pneumoniae [19]): 32; Ratio (Streptococcus pneumoniae [20]): 32; Ratio [21]: 32; Ratio [22]: 32; Ratio (Staphylococcus hominis [23]): 1024; Ratio (Staphylococcus hominis [24]): 1024 |
| CC[C@H]1OC(=O)[C@H](C)[C@@H](O/C=C\Cc2cncnc2)[C@H](C)[C@@H](O[C@@H]2O[C@H](C)C[C@H](N(C)C)[C@H]2O)[C@](C)(OC)C[C@@H](C)C(=O)[C@H](C)[C@@H](O)[C@]1(C)O | 1 (≈ 1.41 µM) | > 256 | 1 (≈ 1.41 µM) | 32 (≈ 45.2 µM) | 4 (≈ 5.65 µM) | > 256 | 4 (≈ 5.65 µM) | 8 (≈ 11.3 µM) | > 256 | 8 (≈ 11.3 µM) | > 256 | 4 (≈ 5.65 µM) | > 256 | 8 (≈ 11.3 µM) | >16 | >16 | 4 (≈ 5.65 µM) | – |
| CC[C@H]1OC(=O)[C@H](C)[C@@H](OCCCc2cncnc2)[C@H](C)[C@@H](O[C@@H]2O[C@H](C)C[C@H](N(C)C)[C@H]2O)[C@](C)(OC)C[C@@H](C)/C(=N\OCc2ccccc2Cl)[C@H](C)[C@H]2OC(=O)O[C@@]21C | 1 (≈ 1.14 µM) | > 256 | 2 (≈ 2.28 µM) | 32 (≈ 36.6 µM) | 4 (≈ 4.57 µM) | 32 (≈ 36.6 µM) | 1 (≈ 1.14 µM) | 16 (≈ 18.3 µM) | > 256 | > 256 | > 256 | > 256 | > 256 | > 256 | – | – | 16 (≈ 18.3 µM) | – |
| CC[C@H]1OC(=O)[C@H](C)[C@@H](O[C@H]2C[C@@](C)(OC)[C@@H](O)[C@H](C)O2)[C@H](C)[C@@H](O[C@@H]2O[C@H](C)C[C@H](N(C)C)[C@H]2O)[C@](C)(OC)C[C@@H](C)C(=O)[C@H](C)[C@@H](O)[C@]1(C)O [CLARITHROMYCIN] | 0.032 (≈ 0.0428 µM) | > 256 | 4 (≈ 5.35 µM) | 1 (≈ 1.34 µM) | 8 (≈ 10.7 µM) | > 256 | 0.032 (≈ 0.0428 µM) | 0.25 (≈ 0.334 µM) | > 256 | 2 (≈ 2.67 µM) | > 256 | > 256 | > 256 | > 256 | – | – | 1 (≈ 1.34 µM) | – |
| CC[C@H]1OC(=O)[C@H](C)[C@@H](OC/C=C/c2cncnc2)[C@H](C)[C@@H](O[C@@H]2O[C@H](C)C[C@H](N(C)C)[C@H]2O)[C@](C)(OC)C[C@@H](C)/C(=N\OCc2c(C)cc(C)cc2C)[C@H](C)[C@H]2OC(=O)O[C@@]21C | 16 (≈ 18.2 µM) | 64 (≈ 72.6 µM) | 32 (≈ 36.3 µM) | 64 (≈ 72.6 µM) | 32 (≈ 36.3 µM) | 32 (≈ 36.3 µM) | 32 (≈ 36.3 µM) | > 256 | > 256 | > 256 | > 256 | > 256 | > 256 | > 256 | – | – | > 256 | – |
| CC[C@H]1OC(=O)[C@H](C)[C@@H](OC/C=C/c2cncnc2)[C@H](C)[C@@H](O[C@@H]2O[C@H](C)C[C@H](N(C)C)[C@H]2O)[C@](C)(OC)C[C@@H](C)/C(=N\O)[C@H](C)[C@@H](O)[C@]1(C)O | 16 (≈ 22.1 µM) | > 256 | 32 (≈ 44.3 µM) | 128 (≈ 177 µM) | 16 (≈ 22.1 µM) | > 256 | 8 (≈ 11.1 µM) | > 256 | > 256 | > 256 | > 256 | > 256 | > 256 | > 256 | – | – | > 256 | – |
| CC[C@H]1OC(=O)[C@H](C)[C@@H](OC/C=C/c2cncnc2)[C@H](C)[C@@H](O[C@@H]2O[C@H](C)C[C@H](N(C)C)[C@H]2O)[C@](C)(OC)C[C@@H](C)/C(=N\O)[C@H](C)[C@H]2OC(=O)O[C@@]21C | 0.5 (≈ 0.668 µM) | > 256 | 4 (≈ 5.34 µM) | 32 (≈ 42.7 µM) | 1 (≈ 1.34 µM) | > 256 | 0.125 (≈ 0.167 µM) | 8 (≈ 10.7 µM) | > 256 | 4 (≈ 5.34 µM) | > 256 | > 256 | > 256 | > 256 | – | – | 8 (≈ 10.7 µM) | – |
